Laboratory results reported in ChEMBL document CHEMBL4261655, “Matrix metalloproteinase-12 inhibitors: synthesis, structure-activity relationships and intestinal absorption of novel sugar-based biphenylsulfonamide carboxylates” (Bioorg Med Chem, 2018).

Molecular target: Macrophage metalloelastase (Homo sapiens, UniProt P39900)
Sequence (P39900 whole entry): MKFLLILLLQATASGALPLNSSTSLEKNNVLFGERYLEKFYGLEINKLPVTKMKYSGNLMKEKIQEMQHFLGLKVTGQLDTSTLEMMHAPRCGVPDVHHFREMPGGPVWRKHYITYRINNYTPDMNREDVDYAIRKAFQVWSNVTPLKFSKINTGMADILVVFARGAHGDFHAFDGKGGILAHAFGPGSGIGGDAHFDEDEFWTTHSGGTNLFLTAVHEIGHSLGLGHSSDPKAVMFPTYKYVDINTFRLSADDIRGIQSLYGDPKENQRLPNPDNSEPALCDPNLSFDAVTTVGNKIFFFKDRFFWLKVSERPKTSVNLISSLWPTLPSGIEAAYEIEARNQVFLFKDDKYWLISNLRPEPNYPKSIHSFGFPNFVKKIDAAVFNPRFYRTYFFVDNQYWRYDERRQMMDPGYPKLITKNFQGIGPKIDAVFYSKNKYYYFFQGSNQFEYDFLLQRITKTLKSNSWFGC
Experiment: Inhibition of recombinant human MMP12 using Mca-Lys-Pro-Leu-Gly-Leu-Dap(Dnp)-Ala-Arg-NH2 as substrate preincubated for 3 hrs followed by substrate addition and measured every 10 secs for 15 mins by fluorescence assay
In short: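 Inhibitor at seven concentrations, 3 h at 25 °C; 2 µM final substrate. Fluorescence read at ex 325/em 400 nm. Done in triplicate. IC50 fitted as vi/v0 = 1/(1+[I]/IC50).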
`CC(=O)N[C@@H]1[C@@H](OC(C)=O)[C@H](OC(C)=O)[C@@H](COC(C)=O)O[C@H]1N([C@@H](C(=O)O)C(C)C)S(=O)(=O)c1ccc(-c2ccccc2)cc1` showed an IC50 of 40000 nM.
Work on `CC(C)[C@H](C(=O)O)N([C@@H]1O[C@H](CO)[C@@H](O)[C@H](O)[C@H]1O)S(=O)(=O)c1ccc(-c2ccccc2)cc1` yielded an IC50 of 1300 nM.
Compound `CO[C@@H]1O[C@H](CNC(=S)NCCN([C@@H](C(=O)O)C(C)C)S(=O)(=O)c2ccc(-c3ccccc3)cc2)[C@@H](O)[C@H](O)[C@H]1O` has an IC50 of 65 nM.
Compound `CC(=O)OC[C@H]1O[C@@H](N([C@@H](C(=O)O)C(C)C)S(=O)(=O)c2ccc(-c3ccccc3)cc2)[C@H](OC(C)=O)[C@@H](OC(C)=O)[C@@H]1OC(C)=O` has an IC50 of 9600 nM.
`CC(=O)OC[C@H]1O[C@@H](NC(=S)NCCN([C@@H](C(=O)O)C(C)C)S(=O)(=O)c2ccc(-c3ccccc3)cc2)[C@H](OC(C)=O)[C@@H](OC(C)=O)[C@@H]1OC(C)=O` showed an IC50 of 19 nM.
Compound `CC(C)[C@H](C(=O)O)N(CCNC(=S)N[C@@H]1O[C@H](CO)[C@@H](O)[C@H](O)[C@H]1O)S(=O)(=O)c1ccc(-c2ccccc2)cc1` has an IC50 of 98 nM.
`CC(=O)N[C@@H]1[C@@H](O)[C@H](O)[C@@H](CO)O[C@H]1NC(=S)NCCN([C@@H](C(=O)O)C(C)C)S(=O)(=O)c1ccc(-c2ccccc2)cc1` gave an IC50 of 40 nM.
Work on `CO[C@@H]1O[C@H](CN([C@@H](C(=O)O)C(C)C)S(=O)(=O)c2ccc(-c3ccccc3)cc2)[C@@H](OC(C)=O)[C@H](OC(C)=O)[C@H]1NC(C)=O` yielded an IC50 of 83 nM.
`CO[C@@H]1O[C@H](CN([C@@H](C(=O)O)C(C)C)S(=O)(=O)c2ccc(-c3ccccc3)cc2)[C@@H](O)[C@H](O)[C@H]1O` showed an IC50 of 51 nM.
Work on `CO[C@@H]1O[C@H](CNC(=S)NCCN([C@@H](C(=O)O)C(C)C)S(=O)(=O)c2ccc(-c3ccccc3)cc2)[C@@H](OC(C)=O)[C@H](OC(C)=O)[C@H]1OC(C)=O` yielded an IC50 of 20 nM.
In the case of `CC(=O)N[C@@H]1[C@@H](OC(C)=O)[C@H](OC(C)=O)[C@@H](COC(C)=O)O[C@H]1NC(=S)NCCN([C@@H](C(=O)O)C(C)C)S(=O)(=O)c1ccc(-c2ccccc2)cc1`, the IC50 is reported as 18 nM.
Work on `CC(=O)N[C@@H]1[C@@H](O)[C@H](O)[C@@H](CO)O[C@H]1N([C@@H](C(=O)O)C(C)C)S(=O)(=O)c1ccc(-c2ccccc2)cc1` yielded an IC50 of 9200 nM.
With `CO[C@@H]1O[C@H](CN([C@@H](C(=O)O)C(C)C)S(=O)(=O)c2ccc(-c3ccccc3)cc2)[C@@H](OC(C)=O)[C@H](OC(C)=O)[C@H]1OC(C)=O` the IC50 was 84 nM.
Compound `CO[C@@H]1O[C@H](CN([C@@H](C(=O)O)C(C)C)S(=O)(=O)c2ccc(-c3ccccc3)cc2)C(O)[C@H](O)C1NC(C)=O` (single isomer, unassigned) has an IC50 of 41 nM.

Molecular target: Matrix metalloproteinase-9 (Homo sapiens, UniProt P14780)
Sequence (P14780 whole entry): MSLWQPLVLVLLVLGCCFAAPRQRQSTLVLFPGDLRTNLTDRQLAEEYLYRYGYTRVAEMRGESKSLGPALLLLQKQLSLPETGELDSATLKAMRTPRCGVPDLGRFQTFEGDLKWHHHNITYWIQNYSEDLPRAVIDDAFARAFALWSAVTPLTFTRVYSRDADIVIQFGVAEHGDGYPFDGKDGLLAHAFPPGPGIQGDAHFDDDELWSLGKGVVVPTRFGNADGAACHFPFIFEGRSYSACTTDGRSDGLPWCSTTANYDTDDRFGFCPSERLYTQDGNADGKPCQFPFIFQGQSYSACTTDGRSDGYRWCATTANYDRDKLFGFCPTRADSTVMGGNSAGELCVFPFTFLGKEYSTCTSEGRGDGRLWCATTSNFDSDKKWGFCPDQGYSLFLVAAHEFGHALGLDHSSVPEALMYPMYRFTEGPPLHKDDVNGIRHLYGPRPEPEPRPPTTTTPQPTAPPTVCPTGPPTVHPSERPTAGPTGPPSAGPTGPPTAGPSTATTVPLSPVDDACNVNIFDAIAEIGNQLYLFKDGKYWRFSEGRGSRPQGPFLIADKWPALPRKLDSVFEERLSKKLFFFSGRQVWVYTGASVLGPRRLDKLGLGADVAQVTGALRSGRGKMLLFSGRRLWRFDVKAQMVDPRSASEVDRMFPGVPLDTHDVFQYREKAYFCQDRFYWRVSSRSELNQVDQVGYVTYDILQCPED
Experiment: Inhibition of recombinant human MMP9 using Mca-Lys-Pro-Leu-Gly-Leu-Dap(Dnp)-Ala-Arg-NH2 as substrate preincubated for 3 hrs followed by substrate addition and measured every 10 secs for 15 mins by fluorescence assay
In short: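 Pro-enzyme activated just before use with 1 mM APMA for 1 h at 37 °C; 1.3 nM final enzyme. Inhibitor at seven concentrations, 3 h at 25 °C; 2 µM final substrate. Fluorescence read at ex 325/em 400 nm. Done in triplicate. IC50 fitted as vi/v0 = 1/(1+[I]/IC50).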
`CC(C)[C@H](C(=O)O)N([C@@H]1O[C@H](CO)[C@@H](O)[C@H](O)[C@H]1O)S(=O)(=O)c1ccc(-c2ccccc2)cc1` showed an IC50 greater than 50000 nM.
With `CO[C@@H]1O[C@H](CNC(=S)NCCN([C@@H](C(=O)O)C(C)C)S(=O)(=O)c2ccc(-c3ccccc3)cc2)[C@@H](O)[C@H](O)[C@H]1O` the IC50 was 520 nM.
In the case of `CC(=O)OC[C@H]1O[C@@H](NC(=S)NCCN([C@@H](C(=O)O)C(C)C)S(=O)(=O)c2ccc(-c3ccccc3)cc2)[C@H](OC(C)=O)[C@@H](OC(C)=O)[C@@H]1OC(C)=O`, the IC50 is reported as 880 nM.
`CC(C)[C@H](C(=O)O)N(CCNC(=S)N[C@@H]1O[C@H](CO)[C@@H](O)[C@H](O)[C@H]1O)S(=O)(=O)c1ccc(-c2ccccc2)cc1` gave an IC50 of 1120 nM.
`CC(=O)N[C@@H]1[C@@H](O)[C@H](O)[C@@H](CO)O[C@H]1NC(=S)NCCN([C@@H](C(=O)O)C(C)C)S(=O)(=O)c1ccc(-c2ccccc2)cc1` showed an IC50 of 5400 nM.
Work on `CO[C@@H]1O[C@H](CN([C@@H](C(=O)O)C(C)C)S(=O)(=O)c2ccc(-c3ccccc3)cc2)[C@@H](OC(C)=O)[C@H](OC(C)=O)[C@H]1NC(C)=O` yielded an IC50 of 1240 nM.
`CO[C@@H]1O[C@H](CN([C@@H](C(=O)O)C(C)C)S(=O)(=O)c2ccc(-c3ccccc3)cc2)[C@@H](O)[C@H](O)[C@H]1O` gave an IC50 of 2200 nM.
`CO[C@@H]1O[C@H](CNC(=S)NCCN([C@@H](C(=O)O)C(C)C)S(=O)(=O)c2ccc(-c3ccccc3)cc2)[C@@H](OC(C)=O)[C@H](OC(C)=O)[C@H]1OC(C)=O` showed an IC50 of 32 nM.
`CC(=O)N[C@@H]1[C@@H](OC(C)=O)[C@H](OC(C)=O)[C@@H](COC(C)=O)O[C@H]1NC(=S)NCCN([C@@H](C(=O)O)C(C)C)S(=O)(=O)c1ccc(-c2ccccc2)cc1` gave an IC50 of 1200 nM.
`CO[C@@H]1O[C@H](CN([C@@H](C(=O)O)C(C)C)S(=O)(=O)c2ccc(-c3ccccc3)cc2)[C@@H](OC(C)=O)[C@H](OC(C)=O)[C@H]1OC(C)=O` showed an IC50 of 2600 nM.
Work on `CO[C@@H]1O[C@H](CN([C@@H](C(=O)O)C(C)C)S(=O)(=O)c2ccc(-c3ccccc3)cc2)C(O)[C@H](O)C1NC(C)=O` (single isomer, unassigned) yielded an IC50 of 890 nM.

System: not listed separately
Experiment: Solubility in water
Assay type: physicochemical
Compound `CC(=O)N[C@@H]1[C@@H](O)[C@H](O)[C@@H](CO)O[C@H]1NC(=S)NCCN([C@@H](C(=O)O)C(C)C)S(=O)(=O)c1ccc(-c2ccccc2)cc1` has a solubility greater than 5 mM.
